Assay results: ChEMBL document CHEMBL1156772, “Synthesis, affinity profile and functional activity of potent chiral muscarinic antagonists with a pyrrolidinylfuran structure” (J Med Chem, 2010)

Assays:
Muscarinic receptor 4 = biological target: T1, Muscarinic receptor 4 (Cavia porcellus, UniProt Q8VH25); experiment: (§1) Antagonist activity at muscarinic M4 receptor in guinea pig lung strips assessed as effect on isotonic contraction after 60 mins; type: functional; details: read-out: pA2 (converted)
T1 sequence (Q8VH25 whole entry): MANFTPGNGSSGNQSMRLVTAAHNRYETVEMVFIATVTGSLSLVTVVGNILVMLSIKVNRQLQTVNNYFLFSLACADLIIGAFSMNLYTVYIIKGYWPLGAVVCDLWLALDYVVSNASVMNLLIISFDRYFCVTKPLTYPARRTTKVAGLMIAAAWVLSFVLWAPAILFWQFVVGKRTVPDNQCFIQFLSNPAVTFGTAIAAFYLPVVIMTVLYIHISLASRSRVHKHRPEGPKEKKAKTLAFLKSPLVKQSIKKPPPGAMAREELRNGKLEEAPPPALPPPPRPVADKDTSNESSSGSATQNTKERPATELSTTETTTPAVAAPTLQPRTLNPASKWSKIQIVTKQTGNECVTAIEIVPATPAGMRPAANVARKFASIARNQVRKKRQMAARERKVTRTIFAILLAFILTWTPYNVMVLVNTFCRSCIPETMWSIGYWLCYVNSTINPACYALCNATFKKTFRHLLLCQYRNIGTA

Muscarinic receptor 2 = biological target: T2, Muscarinic receptor 2 (Cavia porcellus, UniProt Q8VH27); experiment: (§2) Antagonist activity at muscarinic M2 receptor in guinea pig left atrium assessed as effect on electrically-stimulated inotropic activity after 60 mins; type: functional, tissue-based, Cardiac atrium; details: read-out: pA2 (converted)
T2 sequence (Q8VH27 whole entry): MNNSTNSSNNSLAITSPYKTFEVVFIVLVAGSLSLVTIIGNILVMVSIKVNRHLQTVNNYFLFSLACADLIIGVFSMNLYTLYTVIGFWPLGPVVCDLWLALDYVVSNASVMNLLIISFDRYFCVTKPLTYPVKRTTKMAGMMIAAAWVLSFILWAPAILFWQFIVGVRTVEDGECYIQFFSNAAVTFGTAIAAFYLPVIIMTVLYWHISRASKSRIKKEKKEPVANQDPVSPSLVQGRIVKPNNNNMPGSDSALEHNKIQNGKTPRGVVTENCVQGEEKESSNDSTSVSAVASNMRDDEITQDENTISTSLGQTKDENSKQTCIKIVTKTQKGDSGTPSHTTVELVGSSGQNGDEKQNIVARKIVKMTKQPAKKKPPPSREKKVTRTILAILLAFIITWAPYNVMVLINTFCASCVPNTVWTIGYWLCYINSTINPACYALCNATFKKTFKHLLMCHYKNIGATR

[1] = biological target: Muscarinic acetylcholine receptor M3 (Cavia porcellus) (UniProt Q8VH26); experiment: Antagonist activity at muscarinic M3 receptor in guinea pig ileum assessed as effect on isotonic tension after 60 mins; type: functional, tissue-based
Muscarinic acetylcholine receptor M3 (Cavia porcellus), sequence (Q8VH26 1-587): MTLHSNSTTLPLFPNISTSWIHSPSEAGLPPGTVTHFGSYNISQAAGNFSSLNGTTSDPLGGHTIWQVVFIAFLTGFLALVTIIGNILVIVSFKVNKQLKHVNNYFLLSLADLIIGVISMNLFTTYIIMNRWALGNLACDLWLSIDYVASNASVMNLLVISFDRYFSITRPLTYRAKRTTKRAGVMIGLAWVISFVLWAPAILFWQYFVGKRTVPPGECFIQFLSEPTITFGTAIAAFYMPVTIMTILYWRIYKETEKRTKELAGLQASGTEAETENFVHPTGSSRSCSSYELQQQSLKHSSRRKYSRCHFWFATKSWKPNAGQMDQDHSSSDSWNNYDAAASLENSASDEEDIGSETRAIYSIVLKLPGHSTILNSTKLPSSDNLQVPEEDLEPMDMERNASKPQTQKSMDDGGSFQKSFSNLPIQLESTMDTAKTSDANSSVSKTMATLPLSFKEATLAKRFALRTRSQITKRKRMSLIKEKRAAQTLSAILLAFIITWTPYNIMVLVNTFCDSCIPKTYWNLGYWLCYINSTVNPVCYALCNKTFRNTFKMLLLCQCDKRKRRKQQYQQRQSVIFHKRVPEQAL

[2] = biological target: T3, Muscarinic acetylcholine receptor M4 (Homo sapiens, UniProt P08173); experiment: Displacement of [3H]NMS from human cloned muscarinic M4 receptor expressed in CHO cells by scintillation counting; type: cell-based
T3 sequence (P08173 whole entry): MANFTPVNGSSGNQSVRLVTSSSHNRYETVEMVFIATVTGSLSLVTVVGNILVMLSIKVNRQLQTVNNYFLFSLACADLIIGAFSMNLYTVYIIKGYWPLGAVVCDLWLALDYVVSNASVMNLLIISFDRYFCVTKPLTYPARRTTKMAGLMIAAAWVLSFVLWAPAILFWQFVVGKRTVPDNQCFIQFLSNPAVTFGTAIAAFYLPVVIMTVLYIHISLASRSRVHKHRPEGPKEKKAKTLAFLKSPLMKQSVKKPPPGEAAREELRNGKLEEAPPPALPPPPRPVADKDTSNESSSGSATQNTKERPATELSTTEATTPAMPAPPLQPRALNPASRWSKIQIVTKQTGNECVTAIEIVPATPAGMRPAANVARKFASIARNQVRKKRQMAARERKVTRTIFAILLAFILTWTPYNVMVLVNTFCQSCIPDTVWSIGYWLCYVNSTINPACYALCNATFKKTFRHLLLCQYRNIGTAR

[3] = biological target: T4, Muscarinic acetylcholine receptor M1 (Homo sapiens, UniProt P11229); experiment: Displacement of [3H]NMS from human cloned muscarinic M1 receptor expressed in CHO cells by scintillation counting; type: cell-based
T4 sequence (P11229 whole entry): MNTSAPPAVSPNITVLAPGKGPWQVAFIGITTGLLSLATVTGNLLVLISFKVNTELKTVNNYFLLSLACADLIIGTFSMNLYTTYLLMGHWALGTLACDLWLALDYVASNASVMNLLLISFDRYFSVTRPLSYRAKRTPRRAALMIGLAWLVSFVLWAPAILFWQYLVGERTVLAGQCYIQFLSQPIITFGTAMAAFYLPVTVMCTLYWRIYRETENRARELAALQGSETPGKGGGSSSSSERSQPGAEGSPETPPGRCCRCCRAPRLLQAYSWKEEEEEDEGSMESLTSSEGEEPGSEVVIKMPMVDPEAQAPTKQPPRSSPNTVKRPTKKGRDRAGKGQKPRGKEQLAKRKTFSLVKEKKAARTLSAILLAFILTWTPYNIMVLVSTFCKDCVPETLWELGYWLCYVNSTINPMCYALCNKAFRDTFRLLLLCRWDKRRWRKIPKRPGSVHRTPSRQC

[4] = biological target: T5, Muscarinic acetylcholine receptor M5 (Homo sapiens, UniProt P08912); experiment: Displacement of [3H]NMS from human cloned muscarinic M5 receptor expressed in CHO cells by scintillation counting; type: cell-based
T5 sequence (P08912 whole entry): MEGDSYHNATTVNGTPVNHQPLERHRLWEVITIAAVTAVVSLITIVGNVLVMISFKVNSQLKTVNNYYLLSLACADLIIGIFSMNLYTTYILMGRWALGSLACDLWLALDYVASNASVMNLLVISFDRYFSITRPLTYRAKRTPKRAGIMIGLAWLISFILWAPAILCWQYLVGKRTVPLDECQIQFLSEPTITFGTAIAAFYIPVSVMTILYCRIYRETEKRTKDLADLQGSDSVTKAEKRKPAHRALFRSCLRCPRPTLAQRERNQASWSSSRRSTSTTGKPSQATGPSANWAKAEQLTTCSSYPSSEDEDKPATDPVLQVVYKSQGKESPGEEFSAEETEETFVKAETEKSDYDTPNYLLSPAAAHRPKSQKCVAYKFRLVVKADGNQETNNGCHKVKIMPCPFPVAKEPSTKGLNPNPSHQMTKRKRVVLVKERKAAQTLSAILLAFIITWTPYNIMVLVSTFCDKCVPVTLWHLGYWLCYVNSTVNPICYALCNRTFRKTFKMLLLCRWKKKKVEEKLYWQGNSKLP
Procedure, shortened: (§3)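 Equilibrium radioligand binding in CHO cells expressing the human muscarinic subtype, following the authors' earlier protocol.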

[5] = Antagonist activity at muscarinic M1 receptor in New Zealand rabbit vas deferens assessed as effect on electrically-stimulated muscle contraction after 60 mins; type: functional, Oryctolagus cuniculus
[6] = biological target: Muscarinic acetylcholine receptor M3 (Homo sapiens, UniProt P20309); experiment: Displacement of [3H]NMS from human cloned muscarinic M3 receptor expressed in CHO cells by scintillation counting; type: cell-based
Muscarinic acetylcholine receptor M3, sequence (P20309 whole entry): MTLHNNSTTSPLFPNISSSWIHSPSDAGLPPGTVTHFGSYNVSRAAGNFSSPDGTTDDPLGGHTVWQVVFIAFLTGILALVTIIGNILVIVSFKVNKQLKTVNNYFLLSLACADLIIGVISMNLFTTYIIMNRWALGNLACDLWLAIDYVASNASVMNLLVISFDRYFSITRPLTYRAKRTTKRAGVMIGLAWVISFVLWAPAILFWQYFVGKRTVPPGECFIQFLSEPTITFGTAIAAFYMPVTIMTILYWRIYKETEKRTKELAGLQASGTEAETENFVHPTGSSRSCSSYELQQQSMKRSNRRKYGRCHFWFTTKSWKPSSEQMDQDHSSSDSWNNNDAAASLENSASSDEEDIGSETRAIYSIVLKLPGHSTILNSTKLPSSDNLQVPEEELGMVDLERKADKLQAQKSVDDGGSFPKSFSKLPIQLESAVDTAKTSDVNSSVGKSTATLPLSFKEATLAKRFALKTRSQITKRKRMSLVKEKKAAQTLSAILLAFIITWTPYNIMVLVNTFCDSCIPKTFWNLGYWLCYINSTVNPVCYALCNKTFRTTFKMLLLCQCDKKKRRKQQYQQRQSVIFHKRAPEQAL

[7] = biological target: T6, Muscarinic acetylcholine receptor M2 (Homo sapiens, UniProt P08172); experiment: Displacement of [3H]NMS from human cloned muscarinic M2 receptor expressed in CHO cells by scintillation counting; type: cell-based; procedure, shortened: as §3
T6 sequence (P08172 whole entry): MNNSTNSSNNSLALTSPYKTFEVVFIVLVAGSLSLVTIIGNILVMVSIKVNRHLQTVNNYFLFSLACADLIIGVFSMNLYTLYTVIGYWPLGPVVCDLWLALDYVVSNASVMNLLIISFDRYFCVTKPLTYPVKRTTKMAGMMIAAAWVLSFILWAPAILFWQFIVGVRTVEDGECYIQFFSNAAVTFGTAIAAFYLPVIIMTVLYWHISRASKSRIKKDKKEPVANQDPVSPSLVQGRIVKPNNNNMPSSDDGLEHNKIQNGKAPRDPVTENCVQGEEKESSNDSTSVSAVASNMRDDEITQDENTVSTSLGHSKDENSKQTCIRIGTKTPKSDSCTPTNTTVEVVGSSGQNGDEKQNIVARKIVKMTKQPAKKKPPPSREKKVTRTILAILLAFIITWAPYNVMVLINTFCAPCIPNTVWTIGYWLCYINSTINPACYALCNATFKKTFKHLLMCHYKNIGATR

[8] = biological target: T7, Muscarinic receptor 4 (Cavia porcellus) (UniProt Q8VH25); experiment: as §1; type: functional
T7 sequence (whole entry): T1 sequence (Q8VH25 whole entry)

[9] = biological target: T8, Muscarinic receptor 2 (Cavia porcellus) (UniProt Q8VH27); experiment: as §2; type: functional, tissue-based; details: Cardiac atrium
T8 sequence (whole entry): T2 sequence (Q8VH27 whole entry)

Row | Structure (SMILES) | Kb (Muscarinic receptor 4) | Kb (Muscarinic receptor 2) | pKb [1] | Ki [2] | Ki [3] | Ki [4] | pKb [5] | Ki [6] | Ki [7] | pKb [8] | pKb [9]
1 | C[N+]1(C)[C@@H]2C[C@@H](OC(=O)[C@H](CO)c3ccccc3)C[C@H]1[C@@H]1O[C@@H]12 [METHSCOPOLAMINE] | 6.46 nM | 0.468 nM | – | – | – | – | – | – | – | – | –
2 | C[N+]1(C)CCC[C@@H]1c1ccc([C@](O)(c2ccccc2)C2CCCCC2)o1.[I-] | – | – | 8.95 | 4.27 nM | 0.692 nM | 1.55 nM | 10.15 | 1.51 nM | 2.34 nM | 7.75 | 8.49
3 | CN1CCCC1c1ccc(C(O)(c2ccccc2)c2ccccc2)o1 (racemic) | – | – | 6.65 | 105 nM | 35.5 nM | 97.7 nM | 6.91 | 95.5 nM | 29.5 nM | < 5 | 6.92
4 | CN1CCC[C@@H]1c1ccc([C@](O)(c2ccccc2)C2CCCCC2)o1 | – | – | 8.76 | 3.98 nM | 1.23 nM | 3.31 nM | 9.58 | 1.66 nM | 4.57 nM | 5.92 | 7.91
